Assay results from ChEMBL document CHEMBL2331516, “Synthesis and structure-activity relationships of 5,6,7-substituted pyrazolopyrimidines: discovery of a novel TSPO PET ligand for cancer imaging” (J Med Chem, 2013).
Each block holds one compound with its values, some of them ahead of it.

Assays:
[1] = Lipophilicity, log P of the compound at pH 7.5 by reversed phase HPLC analysis; format: physicochemical; details: buffer
How it was run: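 Retention times were set relative to catechol and calibrated against standards of known log P using a polynomial log P vs log RRT curve. Injections were done in triplicate and averaged.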

Translocator protein = Translocator protein (Rattus norvegicus, UniProt P16257); experiment: Displacement of [3H]-PK 11195 from TSPO in rat C6 cell lysates after 2 hrs by scintillation counting analysis; format: cell-free
How it was run: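 Rat C6 glioma cells washed in PBS and freeze-thawed three times in HEPES/mannitol/sucrose lysis buffer with protease inhibitors and MgCl2, pH 7.4 (lysate 0.5 mg/mL). Reaction stopped by filtration onto PEI-presoaked filters, then scintillation counting.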

[2] = Displacement of [3H]-flunitrazepam from CBR in Wistar rat cerebral cortex membranes after 2 hrs by scintillation counting analysis; format: cell membranes, Membrane
How it was run: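 Male Wistar rat cerebral cortex homogenized in ice-cold PBS pH 7.4 (5.0 mg/mL protein). Incubated with 0.6 nM [3H]flunitrazepam (final) and ligand at 10⁻⁵ to 10⁻⁷ M for 2 h at 25 °C. Reaction stopped by filtration onto PEI-presoaked filters, then scintillation counting of bound activity.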

Rattus norvegicus [3] = organism: Rattus norvegicus; experiment: Biodistribution in Wistar rat skull at 1.0 to 1.5 mCi after 60 mins by NaI well counting analysis; format: ADME, organism-based; details: in vivo, 1 h
How it was run: (§1)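 Radiotracer given to rats; 14 tissues plus urine taken 60 min after a 1.0–1.5 mCi injection. Each sample weighed and its radioactivity counted in a NaI well counter. %ID/g derived from weight and radioactivity.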

Brain [4] = experiment: Biodistribution in Wistar rat brain at 1.0 to 1.5 mCi after 60 mins by NaI well counting analysis; format: ADME, organism-based; details: in vivo, 1 h; how it was run: as §1
Testes = experiment: Biodistribution in Wistar rat testes at 1.0 to 1.5 mCi after 60 mins by NaI well counting analysis; format: ADME, organism-based, Testis; details: in vivo, 1 h; how it was run: as §1
Rattus norvegicus [5] = organism: Rattus norvegicus; experiment: Biodistribution in Wistar rat stomach at 1.0 to 1.5 mCi after 60 mins by NaI well counting analysis; format: ADME, organism-based; details: in vivo, 1 h; how it was run: as §1
Rattus norvegicus [6] = organism: Rattus norvegicus; experiment: Biodistribution in Wistar rat small bowel at 1.0 to 1.5 mCi after 60 mins by NaI well counting analysis; format: ADME, organism-based, Small intestine; details: in vivo, 1 h; how it was run: as §1
Colon = experiment: Biodistribution in Wistar rat colon at 1.0 to 1.5 mCi after 60 mins by NaI well counting analysis; format: ADME, organism-based; details: in vivo, 1 h; how it was run: as §1
Liver [7] = experiment: Biodistribution in Wistar rat liver at 1.0 to 1.5 mCi after 60 mins by NaI well counting analysis; format: ADME, organism-based; details: in vivo, 1 h; how it was run: as §1
Lung [8] = experiment: Biodistribution in Wistar rat lung at 1.0 to 1.5 mCi after 60 mins by NaI well counting analysis; format: ADME, organism-based; details: in vivo, 1 h; how it was run: as §1
Heart [9] = experiment: Biodistribution in Wistar rat heart at 1.0 to 1.5 mCi after 60 mins by NaI well counting analysis; format: ADME, organism-based; details: in vivo, 1 h; how it was run: as §1
Kidney [10] = experiment: Biodistribution in Wistar rat kidney at 1.0 to 1.5 mCi after 60 mins by NaI well counting analysis; format: ADME, organism-based; details: in vivo, 1 h; how it was run: as §1
Spleen [11] = experiment: Biodistribution in Wistar rat spleen at 1.0 to 1.5 mCi after 60 mins by NaI well counting analysis; format: ADME, organism-based; details: in vivo, 1 h; how it was run: as §1
Rattus norvegicus [12] = organism: Rattus norvegicus; experiment: Stability in C6 cells bearing Wistar rat plasma at 1.5 mCi after 90 mins by radio-HPLC analysis; format: ADME, organism-based; details: c6, 1.5 h
How it was run: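 Arterial blood (200 μL) drawn at 2, 12, 30, 60 and 90 min after 1.5 mCi radiotracer. Plasma extracted with acetonitrile/water 7/1 and centrifuged. Supernatant run on reversed-phase radio-HPLC with 0.1 M ammonium acetate pH 10/acetonitrile (30/70).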

[13] = Ratio of total distribution volume in C6 cells bearing Wistar rat tumor to total distribution volume in C6 cells bearing Wistar rat brain; format: ADME, cell-based
[14] = Drug uptake in iv dosed C6 cells bearing Wistar rat tongue after 90 mins by PET imaging analysis; format: ADME, organism-based; details: in vivo, 1.5 h
How it was run: (§2)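 Male Wistar rats stereotactically inoculated in the right hemisphere with 1.0×10^5 C6 glioma cells two weeks before imaging, with venous and arterial catheters placed. Tumors confirmed by 4.7-T MRI. PET/CT followed within 24 h, with tracer given via jugular catheter during the scan.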

Brain [15] = experiment: Drug uptake in iv dosed C6 cells bearing Wistar rat brain after 90 mins by PET imaging analysis; format: ADME, organism-based; details: in vivo, 1.5 h; how it was run: as §2
[16] = Drug uptake in iv dosed C6 cells bearing Wistar rat olfactory epithelium after 90 mins by PET imaging analysis; format: ADME, organism-based; details: in vivo, 1.5 h; how it was run: as §2
Harderian gland = experiment: Drug uptake in iv dosed C6 cells bearing Wistar rat harderian glands after 90 mins by PET imaging analysis; format: ADME, organism-based; details: in vivo, 1.5 h; how it was run: as §2
[17] = Drug uptake in iv dosed C6 cells bearing Wistar rat tumor after 90 mins by PET imaging analysis; format: ADME, organism-based, Neoplasm; details: in vivo, 1.5 h; how it was run: as §2
[18] = Drug excretion in Wistar rat urine at 1.0 to 1.5 mCi after 90 mins by NaI well counting analysis in presence of 2-(5,7-diethyl-2-(4-(2-fluoroethoxy)phenyl)pyrazolo[1,5-a]-pyrimidin-3-yl)-N,N-diethylacetamide; format: ADME, tissue-based; details: in vivo, 1.5 h
How it was run: (§3)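 Rats received 1.0–1.5 mCi radiotracer. Unlabelled analog (10 mg/kg) was injected 30 min after tracer as a displacement challenge. Tissues taken and counted in a NaI well counter. %ID/g derived from sample weight and radioactivity.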

Liver [19] = experiment: Drug uptake in Wistar rat liver at 1.0 to 1.5 mCi after 90 mins by NaI well counting analysis in presence of 2-(5,7-diethyl-2-(4-(2-fluoroethoxy)phenyl)pyrazolo[1,5-a]-pyrimidin-3-yl)-N,N-diethylacetamide; format: ADME, tissue-based; details: in vivo, 1.5 h; how it was run: as §3
Muscle tissue = experiment: Drug uptake in Wistar rat muscle at 1.0 to 1.5 mCi after 90 mins by NaI well counting analysis in presence of 2-(5,7-diethyl-2-(4-(2-fluoroethoxy)phenyl)pyrazolo[1,5-a]-pyrimidin-3-yl)-N,N-diethylacetamide; format: ADME, tissue-based; details: in vivo, 1.5 h; how it was run: as §3
Lung [20] = experiment: Drug uptake in Wistar rat lung at 1.0 to 1.5 mCi after 90 mins by NaI well counting analysis in presence of 2-(5,7-diethyl-2-(4-(2-fluoroethoxy)phenyl)pyrazolo[1,5-a]-pyrimidin-3-yl)-N,N-diethylacetamide; format: ADME, tissue-based; details: in vivo, 1.5 h; how it was run: as §3
Kidney [21] = experiment: Drug uptake in Wistar rat kidney at 1.0 to 1.5 mCi after 90 mins by NaI well counting analysis in presence of 2-(5,7-diethyl-2-(4-(2-fluoroethoxy)phenyl)pyrazolo[1,5-a]-pyrimidin-3-yl)-N,N-diethylacetamide; format: ADME, tissue-based; details: in vivo, 1.5 h; how it was run: as §3
Heart [22] = experiment: Drug uptake in Wistar rat heart at 1.0 to 1.5 mCi after 90 mins by NaI well counting analysis in presence of 2-(5,7-diethyl-2-(4-(2-fluoroethoxy)phenyl)pyrazolo[1,5-a]-pyrimidin-3-yl)-N,N-diethylacetamide; format: ADME, tissue-based; details: in vivo, 1.5 h; how it was run: as §3
Spleen [23] = experiment: Drug uptake in Wistar rat spleen at 1.0 to 1.5 mCi after 90 mins by NaI well counting analysis in presence of 2-(5,7-diethyl-2-(4-(2-fluoroethoxy)phenyl)pyrazolo[1,5-a]-pyrimidin-3-yl)-N,N-diethylacetamide; format: ADME, tissue-based; details: in vivo, 1.5 h; how it was run: as §3
Rattus norvegicus [24] = organism: Rattus norvegicus; experiment: Biodistribution in Wistar rat whole blood at 1.0 to 1.5 mCi after 60 mins by NaI well counting analysis; format: ADME, organism-based; details: in vivo, 1 h; how it was run: as §1
Rattus norvegicus [25] = organism: Rattus norvegicus; experiment: Biodistribution in Wistar rat skeletal muscle at 1.0 to 1.5 mCi after 60 mins by NaI well counting analysis; format: ADME, organism-based, Muscle tissue; details: in vivo, 1 h; how it was run: as §1
[26] = Drug metabolism in Wistar rat plasma at 130 to 200 MBq, iv after 12 mins by radio-HPLC analysis; format: ADME, organism-based; details: read-out: Drug metabolism

Sequence of Translocator protein (P16257 whole entry, looked up): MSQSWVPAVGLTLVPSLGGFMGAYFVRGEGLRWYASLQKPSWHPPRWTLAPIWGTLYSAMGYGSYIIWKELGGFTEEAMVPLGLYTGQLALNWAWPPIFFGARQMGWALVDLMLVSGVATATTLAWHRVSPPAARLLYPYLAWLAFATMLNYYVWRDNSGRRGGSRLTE

- logP [1]: 2.45
- Ki (Translocator protein): 93.7 nM
SMILES: CCN(CC)C(=O)Cc1c(-c2ccc(OC)cc2)nn2c(C)c(C)c(C)nc12

SMILES: CCc1cc(CC)n2nc(-c3ccc(OCCF)cc3)c(CC(=O)N(CC)CC)c2n1
- Ki [2]: > 10 µM
- logP [1]: 2.5
- Ki (Translocator protein): 0.27 nM

- logP [1]: 2.07
- Ki (Translocator protein): 252 nM
SMILES: CCN(CC)C(=O)Cc1c(-c2ccc(OCCF)cc2)nn2c(C)c(CC(C)=O)c(C)nc12

- logP [1]: 2.57
- Ki (Translocator protein): 201 nM
SMILES: CCN(CC)C(=O)Cc1c(-c2ccc(OC)cc2)nn2c(C)c(CC(C)=O)c(C)nc12

- logP [1]: 2.4
SMILES: CCN(CC)C(=O)Cc1c(-c2ccc(OC)cc2)nn2c(C)cc(C)nc12

- Drug uptake (Rattus norvegicus [3]): Active
- Drug uptake (Brain [4]): Active
- Drug uptake (Testes): Active
- Drug uptake (Rattus norvegicus [5]): Active
- Drug uptake (Rattus norvegicus [6]): Active
- Drug uptake (Colon): Active
- Drug uptake (Liver [7]): Active
- Drug uptake (Lung [8]): Active
- Drug uptake (Heart [9]): Active
- Drug uptake (Kidney [10]): Active
- Drug uptake (Spleen [11]): Active
- Stability (Rattus norvegicus [12]): Stable
- Ratio [13]: 6
- Drug uptake [14]: Active
- Drug uptake (Brain [15]): Active
- Drug uptake [16]: Active
- Drug uptake (Harderian gland): Active
- Drug uptake [17]: Active
- Drug excretion [18]: Active
- Drug uptake (Liver [19]): Active
- Drug uptake (Muscle tissue): Active
- Drug uptake (Lung [20]): Not Active
- Drug uptake (Kidney [21]): Not Active
- Drug uptake (Heart [22]): Not Active
- Drug uptake (Spleen [23]): Not Active
- Ct (Rattus norvegicus [24]): Not Active
- Drug uptake (Rattus norvegicus [25]): Active
SMILES: CCc1cc(CC)n2nc(-c3ccc(OCC[18F])cc3)c(CC(=O)N(CC)CC)c2n1

- metabolised at 0.2 h [26]: 30%
SMILES: CCN(CC)C(=O)Cc1c(-c2ccc(OCC[18F])cc2)nn2c(C)cc(C)nc12 [DPA-714 F-18]

- logP [1]: 2.47
- Ki (Translocator protein): 83 nM
SMILES: CCN(CC)C(=O)Cc1c(-c2ccc(OCCF)cc2)nn2c(C)c(C)c(C)nc12

- logP [1]: 2.53
- Ki (Translocator protein): 277 nM
SMILES: CCc1c(C)nc2c(CC(=O)N(CC)CC)c(-c3ccc(OCCF)cc3)nn2c1C

- logP [1]: 2.55
- Ki (Translocator protein): 67.9 nM
SMILES: CCN(CC)C(=O)Cc1c(-c2ccc(OCCF)cc2)nn2c(C)c(Cl)c(C)nc12

- logP [1]: 2.78
- Ki (Translocator protein): 157 nM
SMILES: CCc1c(C)nc2c(CC(=O)N(CC)CC)c(-c3ccc(OC)cc3)nn2c1C

- logP [1]: 2.99
- Ki (Translocator protein): 55.4 nM
SMILES: CCN(CC)C(=O)Cc1c(-c2ccc(OC)cc2)nn2c(C)c(Cl)c(C)nc12

SMILES: CCN(CC)C(=O)Cc1c(-c2ccc(OCCF)cc2)nn2c(C(C)C)cc(C(C)C)nc12
- logP [1]: 2.73
- Ki (Translocator protein): > 500 nM

SMILES: CCN(CC)C(=O)Cc1c(-c2ccc(OC)cc2)nn2c(C(C)C)cc(C(C)C)nc12
- logP [1]: 2.98
- Ki (Translocator protein): > 500 nM

- logP [1]: 2.84
- Ki (Translocator protein): 0.18 nM
SMILES: CCc1cc(CC)n2nc(-c3ccc(OC)cc3)c(CC(=O)N(CC)CC)c2n1

- logP [1]: 2.12
SMILES: CCN(CC)C(=O)Cc1c(-c2ccc(OCCF)cc2)nn2c(C)cc(C)nc12 [DPA-714]
